Results on 21 molecules are retold here after ChEMBL document CHEMBL1629491, “Post Groebke-Blackburn multicomponent protocol: synthesis of new polyfunctional imidazo[1,2-a]pyridine and imidazo[1,2-a]pyrimidine derivatives as potential antimicrobial agents” (2010).

The structures appear in SMILES notation. ≈ marks a conversion by molar mass, not a printed value.

Common to all, as to format: functional
One test relates to Escherichia coli. Briefly: Antimicrobial activity against Escherichia coli after 24 hrs […]. In a few lines: (§1)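 Broth microdilution MIC. Bacteria were grown in Luria broth (1% tryptone, 0.5% yeast extract, 0.5% NaCl, pH 7.2) at 37 °C for 24 h. Mid-log cultures were read at OD540 and diluted to OD 0.004 (5 × 10⁵ CFU/mL) before inoculation. Compounds in DMSO were given as eleven twofold serial dilutions, and plates were incubated at 37 °C for 24 h. MIC was the lowest concentration with no visible growth by turbidity. Cefixime, amoxicillin and vancomycin were the positive controls.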
For orientation: ELISA stands for enzyme-linked immunosorbent assay.

In the next test the test system is Pseudomonas aeruginosa. Briefly: Antimicrobial activity against Pseudomonas aeruginosa after 24 hrs […]. In short, it runs like this:
as §1

The next test deals with Klebsiella aerogenes. In words: Antimicrobial activity against Enterobacter aerogenes after 24 hrs […]. In short, it runs like this: as §1
The subject of the next test is Staphylococcus aureus. In words: Antimicrobial activity against Staphylococcus aureus after 24 hrs […]. In short, it runs like this: as §1
For the next test, the system named is Enterococcus faecalis. Briefly: Antimicrobial activity against Enterococcus faecalis after 24 hrs […]. In a few lines: as §1
For a further test, the system named is Priestia megaterium. In words: Antimicrobial activity against Bacillus megaterium after 24 hrs […]. In a few lines: as §1

The term MIC denotes the lowest concentration that inhibits growth of the organism. Read a low MIC as inhibition by little substance. As for `Brc1ccc(-c2nc3ccc(-c4nc5ccc(Oc6ccccc6)cc5[nH]4)cn3c2Nc2ccccc2)cc1`, the MIC in the test with Escherichia coli is 31.8 µg/mL (≈ 55.6 µM); against Pseudomonas aeruginosa, 41.1 µg/mL (≈ 71.8 µM); in the test with Klebsiella aerogenes, 58.5 µg/mL (≈ 102 µM); against Staphylococcus aureus, 56.2 µg/mL (≈ 98.1 µM); in the test on Enterococcus faecalis it was 44.7 µg/mL (≈ 78.1 µM); in the test on Priestia megaterium it was 58.7 µg/mL (≈ 102 µM).

Consider `CN[C@H](CC(C)C)C(=O)N[C@H]1C(=O)N[C@@H](CC(N)=O)C(=O)N[C@H]2C(=O)N[C@H]3C(=O)N[C@H](C(=O)N[C@H](C(=O)O)c4cc(O)cc(O)c4-c4cc3ccc4O)[C@H](O)c3ccc(c(Cl)c3)Oc3cc2cc(c3O[C@@H]2O[C@H](CO)[C@@H](O)[C@H](O)[C@H]2O[C@H]2C[C@](C)(N)[C@H](O)[C@H](C)O2)Oc2ccc(cc2Cl)[C@H]1O` [VANCOMYCIN], for which the MIC came out at 6.65 µg/mL (≈ 4.59 µM) against Escherichia coli; 23.5 µg/mL (≈ 16.2 µM) in the test on Pseudomonas aeruginosa; 0.52 µg/mL (≈ 0.359 µM) against Klebsiella aerogenes; 2.75 µg/mL (≈ 1.9 µM) against Staphylococcus aureus; 4.21 µg/mL (≈ 2.9 µM) against Enterococcus faecalis; 6.37 µg/mL (≈ 4.4 µM) against Priestia megaterium.

`O=[N+]([O-])c1ccc2nc(-c3cnc4nc(-c5ccc(Br)cc5)c(Nc5ccccc5)n4c3)[nH]c2c1`: the MIC stood at 11.7 µg/mL (≈ 22.2 µM) with Escherichia coli; 12.2 µg/mL (≈ 23.2 µM) against Pseudomonas aeruginosa; 10.6 µg/mL (≈ 20.2 µM) in the test with Klebsiella aerogenes; 9.32 µg/mL (≈ 17.7 µM) against Staphylococcus aureus; 11.4 µg/mL (≈ 21.8 µM) with Enterococcus faecalis; 15.4 µg/mL (≈ 29.3 µM) in the test with Priestia megaterium.

On to `C=CC1=C(C(=O)O)N2C(=O)[C@@H](NC(=O)/C(=N\OCC(=O)O)c3csc(N)n3)[C@H]2SC1` [CEFIXIME], for which the MIC against Escherichia coli was 2.34 µg/mL (≈ 5.16 µM); in the test with Pseudomonas aeruginosa, 17.2 µg/mL (≈ 38 µM); against Klebsiella aerogenes it was 28.2 µg/mL (≈ 62.1 µM); in the test with Staphylococcus aureus, 33.9 µg/mL (≈ 74.7 µM); in the test on Enterococcus faecalis, 27.9 µg/mL (≈ 61.6 µM); against Priestia megaterium, 128 µg/mL (≈ 282 µM).

`Fc1ccc2nc(-c3ccc4nc(-c5ccc(Br)cc5)c(Nc5ccccc5)n4c3)[nH]c2c1`: the MIC was 2.15 µg/mL (≈ 4.31 µM) against Escherichia coli; 3.44 µg/mL (≈ 6.9 µM) in the test with Pseudomonas aeruginosa; 2.05 µg/mL (≈ 4.11 µM) with Klebsiella aerogenes; 1.51 µg/mL (≈ 3.03 µM) against Staphylococcus aureus; 5.23 µg/mL (≈ 10.5 µM) in the test with Enterococcus faecalis; 10.2 µg/mL (≈ 20.6 µM) in the test on Priestia megaterium.

With `Brc1ccc(-c2nc3ccc(-c4ncc(-c5ccc(Oc6ccccc6)cc5)[nH]4)cn3c2Nc2ccccc2)cc1`, the MIC worked out at 33.3 µg/mL (≈ 55.6 µM) in the test on Escherichia coli; 44.3 µg/mL (≈ 74 µM) in the test on Pseudomonas aeruginosa; 53.4 µg/mL (≈ 89.2 µM) against Klebsiella aerogenes; 58.4 µg/mL (≈ 97.5 µM) against Staphylococcus aureus; 39.6 µg/mL (≈ 66.2 µM) in the test on Enterococcus faecalis; 53.2 µg/mL (≈ 88.8 µM) in the test with Priestia megaterium.

For `Cc1ccc(-c2nc3ncc(-c4nnc(-c5ccc(F)cc5)o4)cn3c2Nc2ccccc2)cc1`, the MIC was found to be 2.78 µg/mL (≈ 6.01 µM) against Escherichia coli; 3.65 µg/mL (≈ 7.89 µM) against Pseudomonas aeruginosa; 5.29 µg/mL (≈ 11.4 µM) with Klebsiella aerogenes; 5.47 µg/mL (≈ 11.8 µM) in the test with Staphylococcus aureus; 4.58 µg/mL (≈ 9.9 µM) in the test with Enterococcus faecalis; 15.3 µg/mL (≈ 33.1 µM) against Priestia megaterium.

Consider `Clc1ccc(-c2nnc(-c3cnc4nc(-c5ccc(Br)cc5)c(Nc5ccccc5)n4c3)o2)cc1`, for which the MIC is 2.34 µg/mL (≈ 4.3 µM) with Escherichia coli; 1.56 µg/mL (≈ 2.87 µM) with Pseudomonas aeruginosa; 3.16 µg/mL (≈ 5.81 µM) in the test on Klebsiella aerogenes; 2.45 µg/mL (≈ 4.51 µM) in the test on Staphylococcus aureus; 5.37 µg/mL (≈ 9.87 µM) with Enterococcus faecalis; 8.45 µg/mL (≈ 15.5 µM) against Priestia megaterium.

`CC1(C)S[C@@H]2[C@H](NC(=O)[C@H](N)c3ccc(O)cc3)C(=O)N2[C@H]1C(=O)O` [AMOXICILLIN]: the MIC with Escherichia coli came to 16.4 µg/mL (≈ 45 µM); in the test with Pseudomonas aeruginosa, 14.5 µg/mL (≈ 39.8 µM); with Klebsiella aerogenes it was 3.65 µg/mL (≈ 9.99 µM); in the test on Staphylococcus aureus, 13.3 µg/mL (≈ 36.5 µM); in the test on Enterococcus faecalis, 1.22 µg/mL (≈ 3.34 µM); with Priestia megaterium, 2.75 µg/mL (≈ 7.53 µM).

Consider `Fc1ccc2nc(-c3cnc4nc(-c5ccc(Br)cc5)c(Nc5ccccc5)n4c3)[nH]c2c1`, for which the MIC against Escherichia coli amounted to 2.29 µg/mL (≈ 4.59 µM); in the test with Pseudomonas aeruginosa, 2.85 µg/mL (≈ 5.71 µM); against Klebsiella aerogenes, 2.25 µg/mL (≈ 4.51 µM); in the test on Staphylococcus aureus, 1.23 µg/mL (≈ 2.46 µM); against Enterococcus faecalis it was 6.64 µg/mL (≈ 13.3 µM); with Priestia megaterium, 11.7 µg/mL (≈ 23.5 µM).

For `O=[N+]([O-])c1ccc(-c2nnc(-c3cnc4nc(-c5ccc(Br)cc5)c(Nc5ccccc5)n4c3)o2)cc1`, the MIC against Escherichia coli was found to be 3.12 µg/mL (≈ 5.63 µM); against Pseudomonas aeruginosa, 4.45 µg/mL (≈ 8.03 µM); against Klebsiella aerogenes it was 2.23 µg/mL (≈ 4.02 µM); with Staphylococcus aureus it was 3.35 µg/mL (≈ 6.04 µM); in the test on Enterococcus faecalis it was 6.18 µg/mL (≈ 11.1 µM); with Priestia megaterium it was 11.2 µg/mL (≈ 20.2 µM).

In the case of `Fc1ccc2nc(-c3cnc4nc(-c5ccc(Oc6ccccc6)cc5)c(Nc5ccccc5)n4c3)[nH]c2c1`, the MIC was found to be 10.5 µg/mL (≈ 20.5 µM) in the test with Escherichia coli; 7.38 µg/mL (≈ 14.4 µM) in the test on Pseudomonas aeruginosa; 6.12 µg/mL (≈ 11.9 µM) with Klebsiella aerogenes; 9.43 µg/mL (≈ 18.4 µM) in the test with Staphylococcus aureus; 10.4 µg/mL (≈ 20.3 µM) in the test with Enterococcus faecalis; 19.8 µg/mL (≈ 38.6 µM) against Priestia megaterium.

Take `Cc1ccc(-c2nc3ncc(-c4nc5ccc(F)cc5[nH]4)cn3c2Nc2ccccc2)cc1`: the MIC was found to be 3.44 µg/mL (≈ 7.92 µM) against Escherichia coli; 4.72 µg/mL (≈ 10.9 µM) in the test with Pseudomonas aeruginosa; 6.18 µg/mL (≈ 14.2 µM) against Klebsiella aerogenes; 6.32 µg/mL (≈ 14.5 µM) in the test with Staphylococcus aureus; 5.76 µg/mL (≈ 13.3 µM) against Enterococcus faecalis; 17.2 µg/mL (≈ 39.5 µM) with Priestia megaterium.

For `Cc1ccc(-c2cnc(-c3cnc4nc(-c5ccc(Br)cc5)c(Nc5ccccc5)n4c3)[nH]2)cc1`, the MIC was 8.11 µg/mL (≈ 15.6 µM) with Escherichia coli; 11.4 µg/mL (≈ 22 µM) in the test on Pseudomonas aeruginosa; 10.8 µg/mL (≈ 20.8 µM) against Klebsiella aerogenes; 9.49 µg/mL (≈ 18.2 µM) in the test with Staphylococcus aureus; 11.7 µg/mL (≈ 22.4 µM) against Enterococcus faecalis; 15.6 µg/mL (≈ 29.8 µM) against Priestia megaterium.

Regarding `O=[N+]([O-])c1ccc(-c2nnc(-c3ccc4nc(-c5ccc(Br)cc5)c(Nc5ccccc5)n4c3)o2)cc1`, the MIC against Escherichia coli came out at 7.37 µg/mL (≈ 13.3 µM); against Pseudomonas aeruginosa, 5.45 µg/mL (≈ 9.85 µM); in the test on Klebsiella aerogenes, 4.12 µg/mL (≈ 7.45 µM); against Staphylococcus aureus, 6.36 µg/mL (≈ 11.5 µM); against Enterococcus faecalis it was 8.22 µg/mL (≈ 14.9 µM); in the test on Priestia megaterium it was 12.7 µg/mL (≈ 23 µM).

Consider `Cc1ccc(-c2nc3ccc(-c4nnc(-c5ccc([N+](=O)[O-])cc5)o4)cn3c2Nc2ccccc2)cc1`, for which the MIC in the test on Escherichia coli is 13.4 µg/mL (≈ 27.5 µM); in the test on Pseudomonas aeruginosa, 12.6 µg/mL (≈ 25.7 µM); against Klebsiella aerogenes, 10.2 µg/mL (≈ 20.8 µM); in the test on Staphylococcus aureus, 9.85 µg/mL (≈ 20.2 µM); against Enterococcus faecalis it was 11.4 µg/mL (≈ 23.3 µM); against Priestia megaterium, 15.5 µg/mL (≈ 31.7 µM).

Take `Fc1ccc(-c2cnc(-c3ccc4nc(-c5ccc(Br)cc5)c(Nc5ccccc5)n4c3)[nH]2)cc1`: the MIC against Escherichia coli came out at 1.33 µg/mL (≈ 2.54 µM); in the test on Pseudomonas aeruginosa, 2.12 µg/mL (≈ 4.04 µM); against Klebsiella aerogenes, 1.55 µg/mL (≈ 2.96 µM); against Staphylococcus aureus it was 0.72 µg/mL (≈ 1.37 µM); with Enterococcus faecalis, 3.17 µg/mL (≈ 6.05 µM); with Priestia megaterium it was 8.34 µg/mL (≈ 15.9 µM).

Take `Fc1ccc(-c2nnc(-c3ccc4nc(-c5ccc(Oc6ccccc6)cc5)c(Nc5ccccc5)n4c3)o2)cc1`: the MIC in the test on Escherichia coli is 11.7 µg/mL (≈ 21.7 µM); with Pseudomonas aeruginosa, 9.64 µg/mL (≈ 17.9 µM); in the test with Klebsiella aerogenes it was 8.42 µg/mL (≈ 15.6 µM); in the test with Staphylococcus aureus it was 11.1 µg/mL (≈ 20.6 µM); against Enterococcus faecalis, 12.6 µg/mL (≈ 23.3 µM); against Priestia megaterium, 17.4 µg/mL (≈ 32.3 µM).

In the case of `O=[N+]([O-])c1ccc2nc(-c3ccc4nc(-c5ccc(Br)cc5)c(Nc5ccccc5)n4c3)[nH]c2c1`, the MIC was 11.3 µg/mL (≈ 21.5 µM) in the test with Escherichia coli; 14.5 µg/mL (≈ 27.6 µM) against Pseudomonas aeruginosa; 12.8 µg/mL (≈ 24.5 µM) against Klebsiella aerogenes; 10.3 µg/mL (≈ 19.6 µM) with Staphylococcus aureus; 13.4 µg/mL (≈ 25.4 µM) against Enterococcus faecalis; 17.5 µg/mL (≈ 33.4 µM) in the test on Priestia megaterium.

As to `Fc1ccc(-c2nnc(-c3ccc4nc(-c5ccc(Br)cc5)c(Nc5ccccc5)n4c3)o2)cc1`, the MIC in the test on Escherichia coli turned out to be 1.11 µg/mL (≈ 2.11 µM); with Pseudomonas aeruginosa it was 2.43 µg/mL (≈ 4.62 µM); against Klebsiella aerogenes, 0.85 µg/mL (≈ 1.61 µM); against Staphylococcus aureus, 0.51 µg/mL (≈ 0.969 µM); in the test on Enterococcus faecalis, 1.57 µg/mL (≈ 2.98 µM); against Priestia megaterium it was 4.97 µg/mL (≈ 9.44 µM).

In the case of `O=[N+]([O-])c1ccc(-c2cnc(-c3cnc4nc(-c5ccc(Br)cc5)c(Nc5ccccc5)n4c3)[nH]2)cc1`, the MIC against Escherichia coli turned out to be 5.33 µg/mL (≈ 9.65 µM); in the test on Pseudomonas aeruginosa it was 7.81 µg/mL (≈ 14.1 µM); with Klebsiella aerogenes, 9.33 µg/mL (≈ 16.9 µM); against Staphylococcus aureus, 4.22 µg/mL (≈ 7.64 µM); in the test with Enterococcus faecalis it was 9.61 µg/mL (≈ 17.4 µM); in the test on Priestia megaterium, 17.4 µg/mL (≈ 31.6 µM).
